Molecules are shown by their SMILES. The whole screen tested about 2,500 compounds, of which about 1,200 (48%) were called active. The set was probably picked from earlier hits. This is one part of the list. A number with no mark means an inactive call.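 The calls were made as follows: active = mean activation above the low control average plus 3 SD, as set in the primary screen (cut at about 12% in these data); inactive = the rest.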

In this experiment the target is Troponin I, cardiac muscle (Homo sapiens) + Troponin T, cardiac muscle (Homo sapiens) + Troponin C, slow skeletal and cardiac muscles (Homo sapiens) (UniProt P19429+P45379+P63316). The experiment in a line: calcium sensitizers of cardiac thin filaments – biochemical, IANBD-TnC fluorescence, triplicate, confirmation (AID 504383).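 Also: 0% = DMSO at 0.472 mM calcium and 100% = DMSO at 2.9 mM calcium.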 The settings on record: IANBD-labeled cardiac RTF, Ca2+ sensitivity fluorescence; at 7.2 µM; stronger effect = higher value; scaled from EC20 to saturating calcium; tested at EC20 calcium, 0.472 mM. In a few lines: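 Assay system: labelled regulated thin filament protein complex; schedule: 15 min compound incubation with filaments at 25 °C; benchmarks: low control EC20 calcium, high control EC100 calcium; reagent: Ca2+ 0.472 mM, EC20 level; doses: one dose, 7.2 µM nominal; evaluation: fluorescence gain scaled between EC20 and EC100 calcium controls; signal: filament fluorescence intensity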
Regarding `O=c1c2ccccc2nc2n1CCCN2`, the activation was 17.2% (active).
For `CCOC(=O)c1c(-c2ccccc2)csc1NC(=O)/C(C#N)=C/c1ccc(O)c(OC)c1` the value was 23.8% (active).
For `COc1ccccc1NC(=O)CC(=O)CSc1nnc(-c2ccc(C)cc2)n1-c1ccccc1` the value was 3.38%.
On to `Cc1ccc(CC2C(=O)N(c3ccc(C)cc3)C(=O)C2C)cc1` (stereo unspecified), for which the activation is 7.76%.
Regarding `Cn1c(=O)c2c(nc(NCCNC(=O)c3ccco3)n2Cc2ccccc2Cl)n(C)c1=O`, the activation was 7.43%.
Regarding `Cc1cc(/C=N/NC(N)=S)c(O)c(/C=N/NC(N)=S)c1`, the activation was 480% (active).
Take `CCCN1C(=O)/C(=C/C=C2\N(CC)c3ccccc3C2(C)C)SC1=S`: the activation is 3.85%.
For `O=C(CO/N=C/c1ccccc1OC(F)F)NCc1cccs1` the value was 70.3% (active); for `CC1=C(C)CC(C(=O)NNC(=O)c2cccc(Cl)c2)C(C(=O)O)C1` (stereo unspecified), 10.7%; for `O=C(Cc1ccccc1)Nc1cccc(-c2nc3ncccc3o2)c1`, 15.3% (active).
For the compound `O=C(NCc1ccccc1Cl)c1ccc2nc[nH]c2c1`, the activation was 6.6%.
For `CCN(CC)c1ccc(NC(=S)Nc2ccc(F)cc2)cc1` the value was 5.29%; for `COC(=O)c1ccc(CS(=O)(=O)c2ccc(F)cc2)o1`, 1.48%.
For `CC(C)CN1CCN(Cc2cccn2-c2ccc(Cl)cn2)CC1CCO` (stereo unspecified) the value was 155% (active).
For the compound `C=C1C(=O)O[C@@]23[C@H]1CC[C@@H](C)[C@@H]2CC[C@@]1(C)O[C@@H]31`, the activation is 11.9% (active).
Regarding `O=C(N/N=C/c1cccc([N+](=O)[O-])c1)c1cnccn1`, the activation was 3.15%.
Turning to `Clc1ccccc1N=Nc1ccccn1`, the activation was 9.89%.
As for `CN1C(=O)NC(c2ccccc2[N+](=O)[O-])C2=C1CCCC2=O` (stereo unspecified), the activation is 14.6% (active).
For `Cc1onc(-c2ccccc2)c1C(=O)Nc1nc(-c2cc(F)ccc2F)cs1` the value was -0.1%; for `CCC(CC)C(=O)c1c[nH]c(C(=O)N2CCN(c3ccccc3F)CC2)c1`, 60.8% (active); for `OCCNCc1cccc(OCc2ccc(Cl)cc2)c1`, 173% (active).
For `N#C/C(=C/c1ccc(N2CCOCC2)o1)C(=O)N1CCOCC1` the value was 10.1%; for `COC(C(=O)Nc1c(F)cccc1F)c1ccccc1` (stereo unspecified), 13.6% (active); for `C(=N\c1nc2ccccc2n1CCN1CCOCC1)/c1cccs1`, 2.67%.
As to `NC(=O)c1ccccc1N/C=C/C(=O)c1ccc(Cl)cc1Cl`, the activation was 19% (active).
In the case of `Cc1ccc(O)c(C(=O)c2cc(C#N)c(=O)n(-c3nccs3)c2)c1`, the activation is 8.02%.
Regarding `Cc1cccc(Nc2c([N+](=O)[O-])c(=O)oc3ccccc23)c1`, the activation was 23.2% (active).
Take `Oc1ccc2ccccc2c1C=NCc1cn2ccsc2n1`: the activation is 3.76%.
`CCCCN(C(=O)c1ccc2c(c1)OCCO2)c1c(N)n(CCCC)c(=O)[nH]c1=O`: the activation is 3.97%.
For `CCn1c(=N)n(CC(O)c2ccccc2)c2ccccc21` (stereo unspecified) the value was 9.44%.
For `Cc1ccnc2nc(C(=O)OCC(=O)NCCc3ccccc3)nn12` the value was 28.6% (active); for `N#Cc1cc(C(=O)c2cc(F)ccc2O)cn(-c2nccs2)c1=O`, 9.61%; for `CCCC(=O)Nc1ccc(-c2cnc(-c3ccc(NC(=O)CCC)cc3)nc2)cc1`, 13.5% (active).
`Cc1c(O)c2c3c(cccc3c1O)C(=O)N(c1ccccc1)C2=O`: the activation is 67.4% (active).
As to `Cc1ccnc(NC(=O)c2ccc(Br)s2)c1`, the activation is 5.46%.
For `CCCOc1ccc(N)cc1N` the value was 10.4%; for `Nc1c(C(=O)C2CC2)sc2nc(-c3ccccc3)cc(C(F)(F)F)c12`, 30.1% (active).
Take `CCOc1ccc(N=C2NC(=O)S/C2=C\c2ccc(N(C)C)cc2)cc1`: the activation was 5340% (active).
For `O=C(O)c1ccc(-n2c(/C=C/c3cccc([N+](=O)[O-])c3)nc3ccccc3c2=O)cc1` the value was 15.1% (active).
`CN(C)c1ccc(/C=C(\C#N)C(=O)Nc2nc3c(s2)CCN(Cc2ccccc2)C3)cc1`: the activation is 6.43%.
For `COc1ccc2nc(-c3ccccn3)[nH]c2c1` the value was 93.2% (active); for `O=C(Nc1ccc(C(=O)N2CCOCC2)cc1)Nc1cccc(Cl)c1`, 47.5% (active); for `O=C1NC(c2cccc([N+](=O)[O-])c2)Oc2ccccc21` (stereo unspecified), 10.3%.
As for `CCCCOc1cccc(C2C(C(=O)c3cccs3)=C(O)C(=O)N2Cc2cccnc2)c1` (stereo unspecified), the activation was -3.36%.
On to `Cn1c(=O)cc(SCC(=O)NCC2COc3ccccc3O2)c2ccccc21` (stereo unspecified), for which the activation was 7.4%.
For `COc1cc(OC)c(-c2c3cc(O)c(=O)cc-3oc3cc(O)c(O)cc23)cc1OC` the value was 19.3% (active); for `COc1ccc(OC)c(/C=C/c2nc3ccccc3[nH]c2=O)c1`, 6.55%; for `CC(=O)Nc1ccc(N=Cc2nc(-c3ccc(C)cc3)oc2O)cc1`, 33.1% (active).
For `O=C(NCc1cccnc1)/C(=C\c1ccc(-c2ccc(Cl)c(Cl)c2)o1)S(=O)(=O)c1ccccc1` the value was 5.91%.
For `CC(COC(=O)c1ccccc1)(COC(=O)c1ccccc1)/[N+]([O-])=C/c1ccccc1` the value was 32% (active); for `CCc1ccccc1NC(=S)NCc1cccn1C`, 9.11%.
For the compound `Nc1nc(NCCCN2CCOCC2)nc(Nc2cccc(Cl)c2)c1[N+](=O)[O-]`, the activation was 5.57%.
For `Fc1ccc(CNC(=S)NCc2ccc(F)cc2)cc1` the value was 54.8% (active).
Regarding `COc1cc(C(=O)NCc2nnc(SCC(=O)Nc3ccc4c(c3)OCO4)o2)cc(OC)c1OC`, the activation was 165% (active).
For `CC(=O)[C@H]1[C@H](C#N)C[C@H]2[C@@H]3CC=C4C[C@@H](O)CC[C@]4(C)[C@H]3CC[C@@]21C` the value was 45.3% (active); for `CCOc1cc2c(cc1/C=C/c1noc(C)c1[N+](=O)[O-])OC(C)C2` (stereo unspecified), 330% (active); for `CCc1ccc[n+](-c2[nH]c(=O)sc2/C=N/NC([S-])=Nc2ccccc2)c1`, 49.2% (active).
For `Cc1ccc(S(=O)(=O)N2CCOCC2)cc1C(=O)N1C(=O)c2cccc(N)c2C1=O` the value was 8.84%; for `CC/C(=C/c1sc2ccccc2[n+]1CC)SC`, 2.73%.
Turning to `O=C1CC(c2cccc(Oc3ccccc3)c2)NC(=O)N1` (stereo unspecified), the activation is 6.43%.
For `CC1(C(=O)Nc2nnc(SCc3ccccc3)s2)Cc2ccccc2C(=O)O1` (stereo unspecified) the value was 22.1% (active).
Consider `CCC(CC)NC(=O)Nc1ccccc1C`, for which the activation is 7.62%.
For `O=c1c(/C=C(\O)c2ccc(F)cc2)nc2ccccc2n1-c1ccccc1` the value was 6.91%; for `COc1cc(Cl)c(S(=O)(=O)NCc2ccccn2)cc1Cl`, 7.75%.
For `COC(=O)c1cc(NC(=O)c2ccccc2)c(=O)oc1/C=C/Nc1ccc(Oc2ccccc2)cc1` the value was 47.1% (active); for `O=c1[nH]c2ccccc2nc1/C=C/c1ccc(F)cc1`, 9.41%; for `Cc1ccc(-n2nc(C)c(=O)c(-c3ccccc3)c2NC(=O)c2cccs2)cc1`, 11.8% (active).
Regarding `C=CCNC(=S)N(CC=C)C1CCS(=O)(=O)C1` (stereo unspecified), the activation is 6.54%.
For `CCn1c(NC(=O)Nc2cccc(C)c2C)cc2sccc21` the value was 12.6% (active).
For `CN1Cc2c(N)cccc2C(c2ccccc2)C1` (stereo unspecified) the value was -1.03%; for `Cn1cc(/C=C2\SC(=S)N(N3CCOCC3)C2=O)c2ccccc21`, 12.7% (active).
For `COc1cccc(CC(NC(C)=O)C(=O)NC2CCN(c3nc(C)cc(C)c3C#N)CC2)c1OC` (stereo unspecified) the value was 34% (active); for `CSC1=NSC2=NC(=O)/C(=C/c3coc4ccccc4c3=O)C(=N)N12`, 3.64%; for `O=C(O)c1cc(NCc2ccc(F)cc2)ccc1N1CCOCC1`, 91.3% (active).
Consider `CSc1ccc(C2NC(=O)c3c(sc4c3CCN(C)C4)N2)cc1` (stereo unspecified), for which the activation is 22.9% (active).
As for `CCN(CC)c1ccc(/C=C(/C#N)c2nc3ccccc3[nH]2)c(OC(C)C)c1`, the activation was 127% (active).
Take `CCC(C)(C)n1nnnc1C(c1ccc(C)cc1)N1CCN(C(=O)c2ccco2)CC1` (stereo unspecified): the activation was 4.34%.
For `COc1ccc(/C=N/NC(=O)c2cccc([N+](=O)[O-])c2)cc1O` the value was 15.3% (active).
For `COc1cccc(C2C(C#N)=C(N)Oc3cc(C)oc(=O)c32)c1OC` (stereo unspecified) the value was 23% (active); for `CCCCOc1ccc(C2OC34CCCCC3C(C#N)(C#N)C2(C#N)C(=N)O4)cc1` (stereo unspecified), 6.95%.
As to `COc1cc(/C=C(\C#N)c2nc3ccccc3o2)ccc1O`, the activation is 3.75%.
For `CN(C)c1ccc(/C=C/c2nc3ccccc3c(=O)n2CCO)cc1` the value was 398% (active).
As for `O=C(N/N=C/c1c(O)n(-c2ccc(Cl)cn2)c(=O)c2ccccc12)c1ccncc1`, the activation is 14.8% (active).
For `Cc1cccc(CSc2ccc(-c3ccco3)nn2)c1`, the activation is -0.44%.
On to `COc1ccc(C2=NN(C(=O)CSc3ncccn3)C(c3ccc(C)cc3)C2)cc1` (stereo unspecified), for which the activation was 505% (active).
For `O=C1c2ccccc2C(Nc2cccnc2)N1Cc1ccccc1Cl` (stereo unspecified) the value was 54.5% (active).
As to `CC(C)CSC1=NSC2=NC(=O)/C(=C\c3coc4ccccc4c3=O)C(=N)N12`, the activation was 45.1% (active).
Consider `O=C1S/C(=C\c2ccc(N3CCOCC3)o2)C(=O)N1Cc1ccc(F)cc1`, for which the activation was 3.92%.
Turning to `CCCC[C@H]1COCCS(=O)(=O)N1Cc1ccc(F)cc1`, the activation was 0.38%.
For `Fc1ccc(CNCc2ccc(Br)cc2)cc1` the value was 10.4%.
For `CN(C)S(=O)(=O)c1ccc2c(c1)/C(=C/c1cc3c([nH]1)CCCC3)C(=O)N2` the value was 18.2% (active).

The record behind these values is PubChem BioAssay AID504383 (The Scripps Research Institute Molecular Screening Center, 2011).
